From PubChem BioAssay
Only some compounds are listed: those with a hit (about 3.9% of all), similar ones and a draw of the others.
XBP1 UPR activ = activators of adaptive arm of unfolded protein response (XBP1). CHO-XBP1 luciferase reporter, IRE1-XBP1 UPR activation, luminescence; percent of tunicamycin response, DMSO as zero. activation, % at 20 µM. 330,000 compounds, 0.33% hits. AID 463104;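 active means versus positive control, 20 µM dose yields 30% or more activation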;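 further: 100% = tunicamycin at 10 µg/mL and 0% = DMSO only wells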
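incubation = overnight seeding at 37 °C, 6 h compound treatment at 37 °C | assay system = CHO-XBP1 cells stably carrying IRE1-XBP1-driven luciferase reporter | input = 1000 cells per well | detection = luciferase luminescence | dosing = single point, 20 µM final compound, 1% DMSO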
TIM10 inh = inhibits growth of TIM10 yeast strain; S. cerevisiae TIM10 strain growth, BacTiter-Glo luminescence, 24 h; 330,000 compounds, 1.4% hits; inhibition, % at 10 µM;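 active means inhibition of 40% or more at the single tested concentration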;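 further: wild-type TIM10 isogenic control strain grown at permissive 25 °C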
tim23-1 inh = growth inhibitors of tim23-1 mutant yeast | S. cerevisiae tim23-1 growth, BacTiter-Glo luminescence, 24 h | inhibition, % at 20 µM | 330,000 compounds, 1.3% hits | AID 463212;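 active means growth inhibition of the mutant yeast at or above 50%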;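 further: temperature-sensitive mutant grown at 25 °C; plate controls were DMSO-treated mutant yeast for no effect and medium wells lacking yeast for full effect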
CHOP UPR activ = apoptotic UPR (CHOP) activation. CHO-CHOP luciferase reporter, luminescence; percent of tunicamycin response over DMSO baseline. activation, % at 10 µM. 330,000 compounds, 0.34% hits. AID 449763;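 active means at 10 µM dose, activation of 40% or more, normalized to positive control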;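 further: 100% = tunicamycin at 10 µg/mL and 0% = DMSO alone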
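Evaluation: % reporter activation, DMSO baseline versus tunicamycin full activation; System: CHO-CHOP luciferase reporter cell line; Input: 500 cells/well; Incubation: 6 h compound treatment, 37 °C; Measured by: Steady-Glo luciferase luminescence; Dosing: one dose, 10 µM in 0.5% DMSO; Buffer or medium: F12 medium, 10% FBS; Benchmarks: positive tunicamycin 10 µg/mL, negative DMSO alone.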
tim10-1 inh = growth inhibitors of tim10-1 mutant yeast; S. cerevisiae tim10-1 ts strain growth, BacTiter-Glo, 24 h; inhibition, % at 20 µM; 330,000 compounds, 2.2% hits; AID 463190;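 active means inhibition of at least 40%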;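 further: mutant grown at 25 °C; 0% = DMSO wells with yeast and 100% = wells holding no yeast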
XBP1 UPR conf = adaptive UPR (XBP1) activation, confirmed; shares compounds with XBP1 UPR activ; CHO-XBP1 IRE1-XBP1 luciferase reporter, luminescence; activation, % at 20 µM; 1,000 compounds, 63% hits;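 active means reporter signal at least 30% of the positive control's activation in two or more of four replicate wells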;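 further: plate controls were DMSO negative control for no effect and tunicamycin 10 µg/mL positive control for full effect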
* hit, by the source's call; x = no result shown.

SMILES | XBP1 UPR activ | TIM10 inh | tim23-1 inh | CHOP UPR activ | tim10-1 inh | XBP1 UPR conf
COc1c2ccccc2nc2ccccc12 | -1.3 | -14.0 | 8.7 | 0.4 | -57.0 | x
CCCc1ccc(OCC(O)CN2CCN(c3ccccn3)CC2)cc1 (configuration not stated) | -1.9 | -37.9 | -46.3 | 0.1 | -13.6 | x
CC1=CCC(C(=O)O)C(C(=O)NC2CCCCC2)C1 (configuration not stated) | -2.4 | 2.0 | 4.2 | -2.6 | 1.9 | x
CCOC(=O)/C(C#N)=C\c1ccc(OCC(=O)Nc2ccc(C)cc2C)c(OC)c1 | 37.2* | 10.5 | -1.1 | 11.0 | 18.4 | 2.2
CCN(CC(=O)Nc1ccc(OC)cc1)C(=O)Cc1coc2cc(C)c(C)cc12 | 0.9 | -1.6 | 29.9 | 0.0 | 28.5 | x
CCOc1ccc(C)cc1S(=O)(=O)n1cnc2ccccc21 | -2.9 | -2.4 | 32.1 | -0.9 | 13.8 | x
Cc1cccc(C(=O)OC(C)C(=O)Nc2ccc(S(=O)(=O)Nc3ncccn3)cc2)c1C (configuration not stated) | 0.0 | 14.8 | 18.1 | 1.8 | 8.8 | x
Cc1cnc(NC(=O)c2cc3c(C)nn(Cc4ccccc4Cl)c3s2)s1 | 43.2* | -33.1 | -9.4 | 4.0 | 1.9 | 82.0*
CCOC(=O)/C(=N\Nc1ccc(C(C)=O)cc1)c1csc(Nc2ccccc2)n1 | 46.1* | 6.4 | 15.3 | 7.4 | 5.1 | 93.9*
CC(=O)c1c(C)[nH]c(C(=O)OCC(=O)N2CCc3ccccc3C2)c1C | 0.9 | -2.0 | 19.1 | -0.2 | 7.8 | x
N#C/C(=C\c1ccc(N2CCCC2)c([N+](=O)[O-])c1)c1nc2ccccc2[nH]1 | 111.3* | 29.6 | 22.7 | 6.1 | 19.9 | 70.9*
O=C(NCCS(=O)(=O)NC1CCCCC1)c1ccc2c(c1)OCO2 | -0.4 | -2.4 | -1.9 | 0.9 | -11.0 | x
CCN(CC)c1ccc(-c2nn3c(-c4ccccc4OC)nnc3s2)cc1 | 30.4* | 35.0 | 41.3 | 2.3 | 34.6 | 31.9*
COc1cccc(NC(=O)c2cc3ccccc3o/c2=N\O)c1 | -10.1 | 13.7 | 47.4 | -0.8 | -18.0 | x
OCC1(CCc2ccccc2)CCCN(CCCc2ccccc2)C1 (configuration not stated) | 0.3 | 7.7 | 9.7 | -0.9 | 11.3 | x
O=C(Nc1ccc(Cl)c([N+](=O)[O-])c1)c1ccc(NCCCN2CCOCC2)c([N+](=O)[O-])c1 | 42.2* | 3.8 | 17.0 | 0.4 | 24.9 | 6.0
COc1cccc(C2Nc3ccc4ccccc4c3C3=C2C(=O)CCC3)c1O (configuration not stated) | 57.0* | -19.3 | -0.1 | 1.7 | -13.1 | 7.5
COc1ccc(CCn2c(=S)[nH]c3cc(C(=O)NCc4ccco4)ccc3c2=O)cc1OC | 62.4* | -4.6 | 6.5 | 5.1 | 27.8 | 66.0*
O=c1cc2oc3cc(O)c(O)cc3c(-c3ccccc3[N+](=O)[O-])c-2cc1O | 33.6* | 11.1 | 12.0 | -1.9 | 4.3 | 34.9*
Cc1cc(Nc2cccc([N+](=O)[O-])c2)n2c(nc3ccccc32)c1C#N | 37.0* | 1.1 | 1.9 | 18.4 | -5.7 | 11.6
O=C1C2C3C=CC(C4CC34)C2C(=O)N1CCCCN1CCN(c2ccc(F)cc2)CC1 (configuration not stated) | -2.8 | -1.0 | -0.5 | -0.1 | 18.0 | x
CCN(CC)CCNC(=O)c1cc2cc3ccc(OC)cc3nc2o1 | -4.4 | 22.8 | -4.8 | -1.5 | 0.0 | x
Oc1c(Cl)cc(Cl)cc1/C=N/Nc1ncc(Br)cn1 | -0.9 | -0.7 | -3.7 | 0.6 | 12.2 | x
Cc1ccc(O)c(NC(=S)NC(=O)Cc2ccc(Cl)cc2)c1 | 52.1* | -1.7 | 6.3 | -0.7 | -5.7 | 85.7*
CCn1c(O)c(C(C#N)=C2N=c3ccccc3=N2)c2ccccc21 | 33.7* | 15.6 | 22.5 | -2.0 | 17.3 | -0.6
SMILES | XBP1 UPR activ | TIM10 inh | tim23-1 inh | CHOP UPR activ | tim10-1 inh | XBP1 UPR conf
COc1ccc(/C=N/NC(=O)Nc2cccc3nsnc23)cc1OC | 73.6* | -10.3 | -25.2 | 7.0 | -15.2 | 25.1
CN(C)CCOc1ccc(-c2c(-c3ccccc3)sc3ccccc23)cc1 | 60.5* | 33.9 | 7.1 | 4.5 | -25.0 | 55.5*
Cc1cccc(OCc2nnc(-c3ccc(F)cc3)o2)c1 | 1.2 | -4.3 | 9.8 | 2.8 | -0.6 | x
COc1ccc(OC)c(NC(=O)c2cc3oc4ccccc4c3cc2O)c1 | 36.8* | -8.7 | -8.8 | 1.6 | -13.3 | 5.9
CC1CCC(C(C)C)C(OC(=O)Cn2c(-c3ccc(Br)cc3)[n+](C)c3ccccc32)C1 (configuration not stated) | 109.1* | 0.9 | 22.9 | 18.7 | 17.4 | 108.4*
Cc1cc2c(cc1C)CSC(c1ccc3ccccc3c1O)SC2 | -1.8 | -6.4 | 25.9 | -2.0 | 13.2 | x
O=C(Nc1ccc(-c2nc3ncccc3o2)cc1)c1ccc(Br)o1 | 62.4* | 19.1 | 9.7 | 4.7 | 2.2 | 3.7
COc1ccc(Cl)c2sc(NC(=O)C3=COCCO3)nc12 | 3.3 | 35.6 | 32.1 | 2.8 | 31.8 | x
O=C(NCc1ccccn1)c1c(-c2ccccc2)sc2ccccc12 | -0.9 | 12.6 | 31.7 | -0.7 | 0.3 | x
COc1ccc2cc(OCC(=O)NNC(=O)Nc3ccc(F)cc3)ccc2c1 | -0.8 | -2.9 | -7.9 | -1.2 | -26.6 | x
Cc1c(C(=O)N2CCN(S(=O)(=O)c3cc(F)ccc3F)CC2)oc2ccccc12 | 0.6 | 25.0 | 41.1 | 1.4 | 27.5 | x
C[C@H](NC(=O)N1CCn2c1nc1ccccc12)C(=O)NCC1CCCO1 (some centres not stated) | -2.6 | 11.2 | -9.8 | 1.3 | 6.9 | x
CN(C(=O)Cc1c(C(=O)O)n(C)c2ccccc12)c1cccc(C(F)(F)F)c1 | -1.3 | 8.3 | 18.1 | 0.7 | -9.4 | x
CC(NC(=O)c1ccc([N+](=O)[O-])cc1Cl)C1CC2CCC1C2 (configuration not stated) | 4.3 | -6.6 | 23.0 | 1.6 | 0.6 | x
COc1ccc(S(=O)(=O)Nc2cccc(-c3ccc(N4CCCCCC4)nn3)c2)c(OC)c1 | 2.6 | 7.4 | 5.5 | 6.7 | 12.6 | x
O=C(CN1CCN(Cc2ccccc2)CC1)NNC(=O)c1ccccc1 | -3.5 | -11.3 | -1.0 | -0.1 | -11.0 | x
COc1ccccc1C(=O)NCCN1CCN(c2ccccc2)CC1 | -5.4 | -7.2 | -4.7 | 0.7 | -2.5 | x
Cc1cc(C)c2c(n1)SCC(=O)N2CC(=O)Nc1ccc(F)cc1 | -2.9 | 6.0 | -0.1 | -3.0 | 2.7 | x
